Measured values from ChEMBL document CHEMBL3352548, “Small-molecule suppression of β-lactam resistance in multidrug-resistant gram-negative pathogens” (J Med Chem, 2014).

Key:
Acinetobacter baumannii [1] = test: Antibacterial activity against Acinetobacter baumannii ATCC BAA-1605 assessed as cell death at 15 uM after 16 hrs by checkerboard assay in presence of 50% bovine plasma; type: functional; conditions: ATCC BAA-1605, Plasma
Method in brief: (§1)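 A. baumannii BAA-1605 MIC of compound alone, measured in cation-adjusted Mueller–Hinton broth (CAMHB) supplemented with 10% or 50% bovine plasma.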

Pseudomonas aeruginosa [2] = test: Antibacterial activity against Pseudomonas aeruginosa PA53 assessed as fold reduction in meropenem MIC at 60 uM after 16 hrs by microdilution method; type: functional
Method in brief: (§2)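 MIC of each compound alone was determined first. Antibiotic MICs (imipenem or meropenem for A. baumannii; ceftazidime or meropenem for P. aeruginosa) were then measured with compound at fixed sub-MIC concentrations. Fold reduction is MIC without compound divided by MIC with compound.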

Acinetobacter baumannii [3] = test: Antibacterial activity against Acinetobacter baumannii ATCC BAA-1605 assessed as reduction in CFU at 15 uM after 6 hrs by time kill assay in presence of 4 ug/ml meropenem; type: functional
Method in brief: (§3)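 Time-kill: cultures were grown at 37 °C with shaking with compound (15 μM for BAA-1605, 60 μM for PA53), meropenem (1–32 μg/mL for BAA-1605, 1–64 μg/mL for PA53), or both. Samples taken at 2, 4, 6, 8 and 24 h were serially diluted in CAMHB, plated on nutrient agar, incubated overnight at 37 °C, and colonies counted.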

Pseudomonas aeruginosa [4] = test: Antibacterial activity against Pseudomonas aeruginosa PA53 assessed as reduction in CFU at 60 uM after 6 hrs by time kill assay in presence of 4 ug/ml meropenem; type: functional; method in brief: as §3
Acinetobacter baumannii [5] = test: Antibacterial activity against Acinetobacter baumannii ATCC BAA-1605 assessed as reduction in CFU at 15 uM after 6 hrs by time kill assay in presence of 1 ug/ml meropenem; type: functional; method in brief: as §3
Pseudomonas aeruginosa [6] = test: Antibacterial activity against Pseudomonas aeruginosa PA53 assessed as reduction in CFU at 60 uM after 6 hrs by time kill assay; type: functional; method in brief: as §3
Acinetobacter baumannii [7] = test: Antibacterial activity against Acinetobacter baumannii ATCC BAA-1605 assessed as complete inhibition of bacterial growth after 16 hrs by microdilution method; type: functional; conditions: ATCC BAA-1605, 16 h; method in brief: as §2
Acinetobacter baumannii [8] = test: Antibacterial activity against Acinetobacter baumannii ATCC BAA-1605 assessed as reduction in CFU at 15 uM after 6 hrs by time kill assay; type: functional; method in brief: as §3
Pseudomonas aeruginosa [9] = test: Antibacterial activity against Pseudomonas aeruginosa PA53 assessed as fold reduction in ceftazidime MIC at 60 uM after 16 hrs by microdilution method; type: functional; method in brief: as §2
Acinetobacter baumannii [10] = test: Antibacterial activity against Acinetobacter baumannii ATCC BAA-1605 assessed as meropenem MIC at 25 uM after 6 hrs in presence of 10% bovine plasma by time kill assay (Rvb meropenem MIC in absence of plasma= 2 ug/ml); type: functional; conditions: ATCC BAA-1605, 6 h
Method in brief: (§4)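 Meropenem MIC against A. baumannii BAA-1605 in CAMHB containing 10% bovine plasma, with compound held at fixed 15, 20, 25 or 30 μM. Parallel runs were done in CAMHB without plasma.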

[11] = Hemolytic activity in sheep red blood cells up to 400 uM by UV spectrophotometry; type: ADME, cell-based, Ovis aries; conditions: erythrocyte
Method in brief: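 Mechanically defibrinated sheep blood cells were washed three times by centrifugation in PBS and diluted 10-fold. Compound in PBS was added and samples shaken at 200 rpm for 1 h at 37 °C. Supernatant was diluted 40-fold in water and read at 540 nm. PBS served as zero-lysis control and 1% Triton X as 100% lysis control.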

Pseudomonas aeruginosa [12] = test: Antibacterial activity against Pseudomonas aeruginosa PA53 assessed as reduction in CFU at 60 uM after 6 hrs by time kill assay in presence of 1 ug/ml meropenem; type: functional; method in brief: as §3
Pseudomonas aeruginosa [13] = test: Antibacterial activity against Pseudomonas aeruginosa PA53 assessed as complete inhibition of bacterial growth after 16 hrs by microdilution method; type: functional; conditions: PA53, 16 h; method in brief: as §2
Acinetobacter baumannii [14] = test: Antibacterial activity against Acinetobacter baumannii ATCC BAA-1605 assessed as cell death at 15 uM after 16 hrs by checkerboard assay in presence of 10% bovine plasma; type: functional; conditions: ATCC BAA-1605, Plasma; method in brief: as §1
Acinetobacter baumannii [15] = test: Antibacterial activity against Acinetobacter baumannii ATCC BAA-1605 assessed as meropenem MIC at 15 uM after 6 hrs in presence of 10% bovine plasma by time kill assay (Rvb meropenem MIC in absence of plasma= 32 ug/ml); type: functional; conditions: ATCC BAA-1605, 6 h; method in brief: as §4
Acinetobacter baumannii [16] = test: Antibacterial activity against Acinetobacter baumannii ATCC BAA-1605 assessed as cell death at 15 uM after 16 hrs by checkerboard assay in presence of meropenem; type: functional
Method in brief: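 Checkerboard in CAMHB with BAA-1605 at 5 × 10^5 CFU/mL. Compound and meropenem were each serially two-fold diluted along perpendicular axes, with one […] row and column giving each agent's MIC alone. ΣFIC = (combination MIC/MIC alone) for compound plus the same for antibiotic. ≤0.5 was taken as synergy, 0.5–2 as indifference, ≥2 as antagonism.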

Acinetobacter baumannii [17] = test: Antibacterial activity against Acinetobacter baumannii ATCC BAA-1605 assessed as fold reduction in meropenem MIC at 15 uM after 16 hrs by microdilution method; type: functional; method in brief: as §2
Acinetobacter baumannii [18] = test: Antibacterial activity against Acinetobacter baumannii ATCC BAA-1605 assessed as meropenem MIC at 30 uM after 6 hrs in presence of 10% bovine plasma by time kill assay (Rvb meropenem MIC in absence of plasma= 0.5 ug/ml); type: functional; conditions: ATCC BAA-1605, 6 h; method in brief: as §4
[19] = Cytotoxicity against human HaCaT cells after 12 to 18 hrs by MTT assay; type: cell-based; conditions: read-out: TCID50
Method in brief: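 HaCaT keratinocytes were grown in 10% FBS–DMEM with penicillin/streptomycin, seeded at 8 × 10^4 cells/mL and grown overnight to 90% confluence. Serial dilutions (2.5 mM to 1.22 μM, duplicate) were applied overnight. MTT was added for 4 h in the dark, then SDS/HCl solubilizer for 12–18 h. Absorbance was read at 550 nm against a 670 nm reference.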

Acinetobacter baumannii [20] = test: Antibacterial activity against Acinetobacter baumannii ATCC BAA-1605 assessed as fold reduction in imipenem MIC at 15 uM after 16 hrs by microdilution method; type: functional; method in brief: as §2
Acinetobacter baumannii [21] = test: Antibacterial activity against Acinetobacter baumannii ATCC BAA-1605 assessed as meropenem MIC at 20 uM after 6 hrs in presence of 10% bovine plasma by time kill assay (Rvb meropenem MIC in absence of plasma= 4 ug/ml); type: functional; conditions: ATCC BAA-1605, 6 h; method in brief: as §4

MIC (Acinetobacter baumannii [7]): 50 µM
MIC (Pseudomonas aeruginosa [13]): > 200 µM
SMILES: Cl.Nc1nc(-c2ccc(NC(=O)c3cc(Cl)cc(Cl)c3)cc2)c[nH]1
MIC (Acinetobacter baumannii [1]): 200 µM
fold change (FC) (Pseudomonas aeruginosa [2]): 8
fold change (FC) (Acinetobacter baumannii [3]): 4
fold change (FC) (Pseudomonas aeruginosa [4]): 3.2
fold change (FC) (Acinetobacter baumannii [5]): 4
fold change (FC) (Pseudomonas aeruginosa [6]): 2.49
fold change (FC) (Acinetobacter baumannii [8]): 2.53
fold change (FC) (Pseudomonas aeruginosa [9]): 16
MIC (Acinetobacter baumannii [10]): 8 µg/mL
Activity [11]: Non-toxic
fold change (FC) (Pseudomonas aeruginosa [12]): 3.2
MIC (Acinetobacter baumannii [14]): 50 µM
MIC (Acinetobacter baumannii [15]): 32 µg/mL
fractional inhibitory concentration index (FICI) (Acinetobacter baumannii [16]): 0.375
fold change (FC) (Acinetobacter baumannii [17]): 8
MIC (Acinetobacter baumannii [18]): 0.5 µg/mL
CC50 [19]: 387 µM
fold change (FC) (Acinetobacter baumannii [20]): 8
MIC (Acinetobacter baumannii [21]): 16 µg/mL
